Data: ChEMBL document CHEMBL4308847, “Discovery, Structure-Activity Relationship, and Biological Characterization of a Novel Series of 6-((1 H-Pyrazolo[4,3- b]pyridin-3-yl)amino)-benzo[ d]isothiazole-3-carboxamides as Positive Allosteric Modulators of the Metabotropic Glutamate Receptor 4 (mGlu4)” (J Med Chem, 2018)
The source made the active and inactive calls. The rule behind the calls is not given here.

Tests used:
[1] = Brain to plasma partition coefficient, Kp of the compound in Sprague-Dawley rat model of haloperidol-induced catalepsy at 10 mg/kg, po; assay type: ADME, organism-based; settings: brain and plasma
Summary of the method: (§1)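 Male Sprague-Dawley rats given haloperidol 0.75 mg/kg i.p., then returned to cages for 60 min. Compound 10 mg/kg was dosed orally 30 min before catalepsy testing. Plasma, brain and CSF were then assayed, and free levels reported.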

P-gp [2] = assay: Permeability from basolateral to apical side in MDCK cells harboring P-gp; assay type: ADME, cell-based, Canis lupus familiaris; settings: dog, MDCK-MDR1; read-out: permeability
[3] = Fraction unbound in rat plasma after 4 hrs by equilibrium dialysis method; assay type: ADME, cell-free
[4] = Plasma concentration in Sprague-Dawley rat model of haloperidol-induced catalepsy at 10 mg/kg, po; assay type: ADME, organism-based; settings: in vivo; summary of the method: as §1
[5] = molecular target: T1, Adenosine receptor A3 (Homo sapiens) (UniProt P0DMS8); assay: Displacement of [125I]AB-MECA from recombinant human A3 receptor at 10 uM after 120 mins by scintillation counting method relative to control
T1 sequence (whole entry): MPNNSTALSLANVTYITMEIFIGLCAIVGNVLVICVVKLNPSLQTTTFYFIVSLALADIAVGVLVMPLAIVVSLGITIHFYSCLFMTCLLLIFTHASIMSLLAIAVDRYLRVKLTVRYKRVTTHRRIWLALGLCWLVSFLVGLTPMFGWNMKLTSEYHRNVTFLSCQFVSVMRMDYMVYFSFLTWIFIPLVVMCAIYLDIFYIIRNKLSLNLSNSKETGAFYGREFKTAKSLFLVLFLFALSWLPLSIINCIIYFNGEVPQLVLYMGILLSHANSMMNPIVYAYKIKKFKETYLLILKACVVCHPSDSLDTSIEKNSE

[6] = molecular target: Metabotropic glutamate receptor 8 (Rattus norvegicus) (UniProt P70579); assay: Allosteric modulation of rat mGlu8 receptor expressed in HEK cells co-expressing GIRK1/2 assessed as change in glutamate-induced thallium flux preincubated for 2.5 mins followed by glutamate addition by FluoZin-2-AM dye based fluorescence assay; assay type: cell-based
Metabotropic glutamate receptor 8 (Rattus norvegicus), sequence (P70579 whole entry): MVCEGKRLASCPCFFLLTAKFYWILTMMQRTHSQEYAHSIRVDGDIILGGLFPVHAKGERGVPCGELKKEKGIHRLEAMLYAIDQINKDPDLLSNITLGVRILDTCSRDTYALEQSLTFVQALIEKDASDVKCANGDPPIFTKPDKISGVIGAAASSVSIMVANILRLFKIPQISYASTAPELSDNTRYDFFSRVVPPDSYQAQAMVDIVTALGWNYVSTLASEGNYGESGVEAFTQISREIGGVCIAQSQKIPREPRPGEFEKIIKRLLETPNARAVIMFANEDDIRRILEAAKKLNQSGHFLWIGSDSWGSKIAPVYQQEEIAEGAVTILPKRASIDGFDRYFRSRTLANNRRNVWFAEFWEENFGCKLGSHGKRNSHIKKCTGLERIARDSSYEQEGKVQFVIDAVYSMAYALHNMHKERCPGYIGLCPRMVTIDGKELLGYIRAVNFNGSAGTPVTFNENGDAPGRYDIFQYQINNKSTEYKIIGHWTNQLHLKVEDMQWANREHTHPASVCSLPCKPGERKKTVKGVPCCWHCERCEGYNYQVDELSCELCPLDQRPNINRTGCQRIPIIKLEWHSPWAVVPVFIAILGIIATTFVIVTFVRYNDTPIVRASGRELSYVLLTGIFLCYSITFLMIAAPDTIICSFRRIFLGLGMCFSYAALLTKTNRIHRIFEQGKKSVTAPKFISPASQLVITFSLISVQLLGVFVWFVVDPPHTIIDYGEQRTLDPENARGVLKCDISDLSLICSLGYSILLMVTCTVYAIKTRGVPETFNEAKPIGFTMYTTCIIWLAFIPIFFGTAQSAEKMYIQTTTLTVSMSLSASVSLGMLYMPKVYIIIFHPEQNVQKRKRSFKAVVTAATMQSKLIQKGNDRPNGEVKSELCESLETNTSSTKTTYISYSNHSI
Summary of the method: (§2)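 HEK cells expressing GIRK1/2 plus rat mGlu2, mGlu3, mGlu7 or mGlu8, plated at 15,000 cells/well. Thallium flux was read with a double addition: 10 μM compound, then 2.5 min later a full agonist concentration-response. The agonist was glutamate, or L-AP4 for mGlu7. A left shift of more than 2-fold counted as potentiation. A right shift of more than 2-fold, or a ≥75% drop in maximum response, counted as antagonism.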

Rattus norvegicus = assay: Reversal of haloperidol-induced catalepsy in Sprague-Dawley rat assessed as decrease in latency to remove forepaws from bar at 10 mg/kg, po administered 30 mins prior to test; assay type: functional, organism-based
Summary of the method: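 Male Sprague-Dawley rats were randomized and given haloperidol 0.75 mg/kg i.p., then 60 min in home cage. Vehicle or compound (10 mg/kg) was given orally 30 min before catalepsy testing, N = 11–12 rats/group. Data analyzed by one-way ANOVA with Dunnett's test versus vehicle + haloperidol.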

[7] = molecular target: Metabotropic glutamate receptor 2 (Rattus norvegicus) (UniProt P31421); assay: Allosteric modulation of rat mGlu2 receptor expressed in HEK cells co-expressing GIRK1/2 assessed as change in glutamate-induced thallium flux preincubated for 2.5 mins followed by glutamate addition by FluoZin-2-AM dye based fluorescence assay; assay type: cell-based; summary of the method: as §2
Metabotropic glutamate receptor 2 (Rattus norvegicus), sequence (P31421 19-872 limits assumed): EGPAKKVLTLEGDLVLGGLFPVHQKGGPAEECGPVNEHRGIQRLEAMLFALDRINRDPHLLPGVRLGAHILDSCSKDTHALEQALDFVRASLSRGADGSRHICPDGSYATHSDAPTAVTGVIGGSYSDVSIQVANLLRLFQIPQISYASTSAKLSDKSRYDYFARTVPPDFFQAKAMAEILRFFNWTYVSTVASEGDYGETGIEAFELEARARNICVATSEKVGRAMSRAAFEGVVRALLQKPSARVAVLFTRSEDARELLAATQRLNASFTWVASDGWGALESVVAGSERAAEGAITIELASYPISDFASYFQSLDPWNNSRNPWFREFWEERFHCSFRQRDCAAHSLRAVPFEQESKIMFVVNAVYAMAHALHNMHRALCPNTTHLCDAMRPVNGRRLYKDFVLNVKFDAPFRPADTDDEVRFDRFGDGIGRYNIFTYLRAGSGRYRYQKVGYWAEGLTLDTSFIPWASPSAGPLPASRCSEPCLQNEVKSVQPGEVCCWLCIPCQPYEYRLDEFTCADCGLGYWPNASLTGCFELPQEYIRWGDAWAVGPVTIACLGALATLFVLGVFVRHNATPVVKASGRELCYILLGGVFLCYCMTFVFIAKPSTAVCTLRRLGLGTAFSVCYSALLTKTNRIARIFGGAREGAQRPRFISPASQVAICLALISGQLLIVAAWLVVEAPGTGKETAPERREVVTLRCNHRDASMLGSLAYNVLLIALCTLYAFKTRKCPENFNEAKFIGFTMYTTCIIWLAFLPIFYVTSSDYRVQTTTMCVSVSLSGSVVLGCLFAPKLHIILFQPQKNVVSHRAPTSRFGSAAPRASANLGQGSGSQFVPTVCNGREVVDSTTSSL

Cytochrome P450 3A4 = Cytochrome P450 3A4 (Homo sapiens, UniProt P08684); assay: Inhibition of CYP3A4 in human liver microsomes using midazolam as substrate preincubated for 15 mins followed by substrate addition and measured after 8 mins by LC-MS/MS analysis; assay type: ADME
Cytochrome P450 3A4, sequence (P08684 whole entry): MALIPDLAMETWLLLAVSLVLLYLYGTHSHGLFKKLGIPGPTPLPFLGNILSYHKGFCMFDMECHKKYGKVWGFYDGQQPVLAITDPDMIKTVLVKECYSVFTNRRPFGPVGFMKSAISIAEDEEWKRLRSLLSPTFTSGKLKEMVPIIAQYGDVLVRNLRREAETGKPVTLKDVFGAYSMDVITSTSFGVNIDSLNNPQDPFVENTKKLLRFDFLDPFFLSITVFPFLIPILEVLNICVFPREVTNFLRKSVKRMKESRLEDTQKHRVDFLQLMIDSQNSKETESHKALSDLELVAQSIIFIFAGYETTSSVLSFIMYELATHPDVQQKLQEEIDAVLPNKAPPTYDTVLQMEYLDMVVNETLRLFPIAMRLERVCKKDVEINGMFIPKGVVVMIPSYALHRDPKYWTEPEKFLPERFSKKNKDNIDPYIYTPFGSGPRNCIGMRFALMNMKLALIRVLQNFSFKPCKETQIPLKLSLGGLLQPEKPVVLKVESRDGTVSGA

[8] = Volume of distribution at steady state in rat administered as iv cassette dose; assay type: ADME, organism-based; settings: in vivo, read-out: Vdss
Summary of the method: (§3)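 IV cassette in male Sprague-Dawley rats (~300 g, n = 1 per experiment), cannulated in carotid artery and jugular vein and acclimated about one week. Plasma clearance, Vss, t1/2 and MRT were derived.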

P-gp [9] = assay: Efflux ratio of permeability in MDCK cells harboring P-gp; assay type: ADME, cell-based, Canis lupus familiaris; settings: dog, MDCK-MDR1
[10] = molecular target: Metabotropic glutamate receptor 4 (Homo sapiens, UniProt Q14833); assay: Positive allosteric modulation of human mGlu4 receptor expressed in CHO cells co-expressing Gqi5 assessed as increase in glutamate-induced calcium mobilization preincubated for 142 secs followed by EC20 glutamate addition and subsequent EC80 glutamate addition after 147 secs by Fluo-4-AM dye based fluorescence assay; assay type: functional, cell-based
Metabotropic glutamate receptor 4, sequence (Q14833 whole entry): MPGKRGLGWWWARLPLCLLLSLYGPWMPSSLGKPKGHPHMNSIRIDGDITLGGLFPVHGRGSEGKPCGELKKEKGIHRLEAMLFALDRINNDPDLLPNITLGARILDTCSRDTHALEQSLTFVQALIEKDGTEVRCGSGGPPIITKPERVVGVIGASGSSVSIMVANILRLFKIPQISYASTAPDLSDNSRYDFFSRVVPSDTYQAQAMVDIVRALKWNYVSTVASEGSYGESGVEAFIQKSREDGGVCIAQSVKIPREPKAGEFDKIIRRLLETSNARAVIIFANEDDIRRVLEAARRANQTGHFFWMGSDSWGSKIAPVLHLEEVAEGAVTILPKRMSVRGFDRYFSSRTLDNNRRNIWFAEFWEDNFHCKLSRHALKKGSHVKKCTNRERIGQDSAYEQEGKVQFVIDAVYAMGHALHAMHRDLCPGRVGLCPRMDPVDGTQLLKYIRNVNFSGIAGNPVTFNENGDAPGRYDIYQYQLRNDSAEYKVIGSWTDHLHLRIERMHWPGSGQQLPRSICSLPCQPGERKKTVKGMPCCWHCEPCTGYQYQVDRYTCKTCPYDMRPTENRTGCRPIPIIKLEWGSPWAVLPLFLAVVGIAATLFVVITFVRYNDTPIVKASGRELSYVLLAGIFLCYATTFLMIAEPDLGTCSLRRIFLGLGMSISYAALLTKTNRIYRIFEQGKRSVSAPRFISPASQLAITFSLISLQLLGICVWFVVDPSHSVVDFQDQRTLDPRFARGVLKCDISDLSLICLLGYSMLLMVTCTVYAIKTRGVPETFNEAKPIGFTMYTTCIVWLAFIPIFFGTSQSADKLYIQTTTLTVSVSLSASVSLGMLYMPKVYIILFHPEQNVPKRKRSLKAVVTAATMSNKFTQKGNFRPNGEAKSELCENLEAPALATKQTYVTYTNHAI
Summary of the method: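 CHO cells expressing human mGlu4 and Gqi5, plated at 30,000 cells/well and grown overnight at 37 °C, 5% CO2. Cells were loaded with 1 μM Fluo-4 AM for 45 min at 37 °C in HBSS/20 mM HEPES/2.5 mM probenecid. Compounds were run as 10-point, 1:3 dilution series. After 142 s, EC20 glutamate was added; 147 s later, EC80 glutamate. Fluorescence was normalized to the maximal glutamate response. EC50 and %Glu Max were fitted by four-parameter logistic, with maximum normalized to PHCCC.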

Cytochrome P450 2C9 = Cytochrome P450 2C9 (Homo sapiens, UniProt P11712); assay: Inhibition of CYP2C9 in human liver microsomes using diclofenac as substrate preincubated for 15 mins followed by substrate addition and measured after 8 mins by LC-MS/MS analysis; assay type: ADME
Cytochrome P450 2C9, sequence (P11712 whole entry): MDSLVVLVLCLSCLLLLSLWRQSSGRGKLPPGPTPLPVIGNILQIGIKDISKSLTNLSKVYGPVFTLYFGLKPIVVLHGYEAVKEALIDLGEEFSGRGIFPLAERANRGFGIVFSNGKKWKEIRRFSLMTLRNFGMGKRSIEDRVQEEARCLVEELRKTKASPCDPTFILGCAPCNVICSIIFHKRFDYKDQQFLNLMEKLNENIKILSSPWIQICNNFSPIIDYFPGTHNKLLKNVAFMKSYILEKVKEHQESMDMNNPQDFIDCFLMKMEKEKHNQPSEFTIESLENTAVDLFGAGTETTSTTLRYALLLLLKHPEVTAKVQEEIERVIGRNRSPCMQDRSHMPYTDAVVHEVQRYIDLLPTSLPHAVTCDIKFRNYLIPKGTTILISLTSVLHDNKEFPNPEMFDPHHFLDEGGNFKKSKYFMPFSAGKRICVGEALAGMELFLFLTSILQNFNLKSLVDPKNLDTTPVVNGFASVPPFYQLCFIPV

[11] = Intrinsic clearance in rat liver microsomes at 1 uM preincubated for 5 mins followed by NADPH addition measured up to 45 mins by LC-MS/MS analysis; assay type: ADME, Microsome; settings: read-out: CLH
Summary of the method: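 Intrinsic and predicted hepatic clearance derived from liver microsome incubations.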

[12] = Clearance in rat administered as iv cassette dose; assay type: ADME, organism-based; settings: in vivo; summary of the method: as §3
[13] = Drug uptake in cerebrospinal fluid of Sprague-Dawley rat model of haloperidol-induced catalepsy at 10 mg/kg, po; assay type: ADME, organism-based; settings: in vivo, read-out: Drug uptake; summary of the method: as §1
[14] = Half life in rat administered as iv cassette dose; assay type: ADME, organism-based; settings: in vivo; summary of the method: as §3

Papp B→A (P-gp [2]): 5.4 ×10⁻⁶ cm/s | fraction unbound at 4 h [3]: 0.005 | inhibition [5]: 76% | Activity [6]: inactive | Activity [7]: inactive | IC50 (Cytochrome P450 3A4): > 30 µM | Vd [8]: 1.6 L/kg | efflux ratio (P-gp [9]): 1.9 | EC50 [10]: 0.0501 µM | IC50 (Cytochrome P450 2C9): > 30 µM | CLint scaled at 1 µM [11]: 34.2 mL/min/kg | clearance [12]: 3.1 mL/min/kg | half-life [14]: 7.42 h
SMILES: O=C(NC1CC(F)(F)C1)c1nsc2cc(Nc3n[nH]c4cccnc34)ccc12
Kp [1]: 0.23 | concentration [4]: 1120 nM | Activity (Rattus norvegicus): Active | concentration [13]: 46 nM
